Reference: ChEMBL document CHEMBL4330087, “Synthesis, antimicrobial activity, attenuation of aminoglycoside resistance in MRSA, and ribosomal A-site binding of pyrene-neomycin conjugates” (Eur J Med Chem, 2019)
Values after ≈ are worked out from the molar mass of the structure shown. Active and inactive are the calls of the source. The rule behind the calls is not given here.

What was measured:
Staphylococcus aureus [1] = test: Antibacterial activity against NEO-sensitive Staphylococcus aureus 25923 after 15 to 20 hrs by CLSI protocol based microdilution assay; assay type: functional
In short: (§1)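 CLSI broth microdilution on exponential-phase bacteria at ~3×10^5 cells/mL in cation-adjusted Mueller-Hinton broth. Serial 2-fold dilutions gave final concentrations of 50 to 0.78 μM; compound stocks were 10× in 10% DMSO. Incubated at 37 °C for 15-20 h, growth read at A595. Percent inhibition averaged over triplicates; MIC in μM.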

Staphylococcus aureus [2] = test: Antibacterial activity against NEO-sensitive Staphylococcus aureus harboring NorA mutant after 15 to 20 hrs by CLSI protocol based microdilution assay; assay type: functional; in short: as §1
[3] = tested on: Staphylococcus epidermidis; test: Antibacterial activity against NEO-sensitive Staphylococcus epidermidis 12384 after 15 to 20 hrs by CLSI protocol based microdilution assay; assay type: functional; in short: as §1
Staphylococcus aureus [4] = test: Antibacterial activity against methicillin-resistant Staphylococcus aureus 33591 after 15 to 20 hrs by CLSI protocol based microdilution assay; assay type: functional; in short: as §1
Staphylococcus aureus [5] = test: Antibacterial activity against methicillin-resistant Staphylococcus aureus A960649 after 15 to 20 hrs by CLSI protocol based microdilution assay; assay type: functional; in short: as §1
Staphylococcus aureus [6] = test: Antibacterial activity against methicillin-resistant Staphylococcus aureus SU-5 after 15 to 20 hrs by CLSI protocol based microdilution assay; assay type: functional; in short: as §1
Staphylococcus aureus [7] = test: Antibacterial activity against methicillin-resistant Staphylococcus aureus M0602 after 15 to 20 hrs by CLSI protocol based microdilution assay; assay type: functional; in short: as §1
Streptococcus pyogenes = test: Antibacterial activity against NEO-resistant Streptococcus pyogenes C203 after 15 to 20 hrs by CLSI protocol based microdilution assay; assay type: functional; in short: as §1
Bacillus anthracis = test: Antibacterial activity against NEO-sensitive Bacillus anthracis BA852 after 15 to 20 hrs by CLSI protocol based microdilution assay; assay type: functional; in short: as §1
[8] = tested on: Mycolicibacterium smegmatis; test: Antibacterial activity against NEO-sensitive Mycobacterium smegmatis after 15 to 20 hrs by CLSI protocol based microdilution assay; assay type: functional; in short: as §1
Escherichia coli [9] = test: Antibacterial activity against NEO-sensitive Escherichia coli ATCC 25922 after 15 to 20 hrs by CLSI protocol based microdilution assay; assay type: functional; in short: as §1
Escherichia coli [10] = test: Antibacterial activity against NEO-sensitive Escherichia coli harboring TolC mutant after 15 to 20 hrs by CLSI protocol based microdilution assay; assay type: functional; in short: as §1
Escherichia coli [11] = test: Antibacterial activity against multidrug-resistant Escherichia coli H4H after 15 to 20 hrs by CLSI protocol based microdilution assay; assay type: functional; in short: as §1
[12] = tested on: Staphylococcus epidermidis; test: Antibacterial activity against NEO-sensitive Staphylococcus epidermidis 12384 at 6.25 uM after 15 to 20 hrs by CLSI protocol based microdilution assay relative to control; assay type: functional
In short: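 Single-concentration screen at 6.25 μM against exponential-phase cultures, in duplicate, with NEO as reference. Enterococcus was grown in BHI broth, M. smegmatis in TS broth with 0.05% Tween 80, and all other strains in TS broth. The 1% DMSO water vehicle was added to broth (background) and culture (growth control). Incubation was 37 °C, humidified, 15-20 h. Result is percent growth inhibition.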

Staphylococcus aureus [13] = test: Antibacterial activity against methicillin-resistant Staphylococcus aureus SU-5 at 6.25 uM after 15 to 20 hrs by CLSI protocol based microdilution assay relative to control; assay type: functional
In short: (§2)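 Exponential-phase cultures were exposed to 6.25 μM compound in duplicate with neomycin as reference, at 37 °C in a humidified incubator for 15-20 h. Broth and culture controls received sterile water with 1% DMSO. Percent growth inhibition was calculated against the growth and background controls.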

Escherichia coli [14] = test: Antibacterial activity against multidrug-resistant Escherichia coli H4H at 6.25 uM after 15 to 20 hrs by CLSI protocol based microdilution assay relative to control; assay type: functional; in short: as §2
Escherichia coli [15] = test: Antibacterial activity against Escherichia coli O157:H7 at 6.25 uM after 15 to 20 hrs by CLSI protocol based microdilution assay relative to control; assay type: functional; in short: as §2
Ribosomal RNA A-site [16] = test: Binding affinity to rRNA-A site in Escherichia coli S30 extract assessed as inhibition of protein translation after 20 mins; assay type: nucleic-acid assay
Ribosomal RNA A-site [17] = test: Binding affinity to rRNA-A site in human MDA-MB-231 cells assessed as inhibition of protein translation; assay type: cell-based
Staphylococcus aureus [18] = test: Antibacterial activity against NEO-sensitive Staphylococcus aureus C2 after 15 to 20 hrs by CLSI protocol based microdilution assay; assay type: functional
In short: (§3)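 CLSI broth microdilution MIC in triplicate on exponential-phase cells, ~3×10^5 cells per mL in cation-adjusted Mueller-Hinton broth. Compound was added from 10× stocks in 10% DMSO as serial 2-fold dilutions, final 50 to 0.78 μM. Plates were incubated at 37 °C, humidified, 15-20 h. Growth was read as absorbance at 595 nm, and percent inhibition was averaged over triplicates.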

Staphylococcus aureus [19] = test: Antibacterial activity against NEO-sensitive Staphylococcus aureus C1 after 15 to 20 hrs by CLSI protocol based microdilution assay; assay type: functional; in short: as §3
Staphylococcus aureus [20] = test: Antibacterial activity against NEO-sensitive Staphylococcus aureus NRS77 after 15 to 20 hrs by CLSI protocol based microdilution assay; assay type: functional; in short: as §3
Staphylococcus aureus [21] = test: Antibacterial activity against NEO-sensitive Staphylococcus aureus 6538 after 15 to 20 hrs by CLSI protocol based microdilution assay; assay type: functional; in short: as §3
[22] = Toxicity in Caenorhabditis elegans infected with methicillin-resistant Staphylococcus aureus assessed as effect on nematode larvae viability by measuring decrease in formazan production at 6.25 to 50 uM after 24 hrs by MTT assay relative to control
[23] = Toxicity in Caenorhabditis elegans infected with methicillin-resistant Staphylococcus aureus assessed as effect on nematode larvae viability by measuring decrease in formazan production at 3.13 to 1.56 uM after 24 hrs by MTT assay

| Structure (SMILES) | MIC (Staphylococcus aureus [1]) [µM] | MIC (Staphylococcus aureus [2]) [µM] | MIC [3] [µM] | MIC (Staphylococcus aureus [4]) [µM] | MIC (Staphylococcus aureus [5]) [µM] | MIC (Staphylococcus aureus [6]) [µM] | MIC (Staphylococcus aureus [7]) [µM] | MIC (Streptococcus pyogenes) | MIC (Bacillus anthracis) [µM] | MIC [8] [µM] | MIC (Escherichia coli [9]) [µM] | MIC (Escherichia coli [10]) [µM] | MIC (Escherichia coli [11]) [µM] | Activity [12] [%] | Activity (Staphylococcus aureus [13]) | Activity (Escherichia coli [14]) | Activity (Escherichia coli [15]) [%] | IC50 (Ribosomal RNA A-site [16]) [nM] | IC50 (Ribosomal RNA A-site [17]) [nM] | MIC (Staphylococcus aureus [18]) [µM] | also measured |
| --- | --- | --- | --- | --- | --- | --- | --- | --- | --- | --- | --- | --- | --- | --- | --- | --- | --- | --- | --- | --- | --- |
| NC[C@@H]1O[C@H](O[C@H]2[C@@H](O)[C@H](O[C@@H]3[C@@H](O)[C@H](N)C[C@H](N)[C@H]3O[C@H]3O[C@H](CN)[C@@H](O)[C@H](O)[C@H]3N)O[C@@H]2CSCCNC(=S)NCCCCCCNC(=O)CCCc2ccc3ccc4cccc5ccc2c3c45)[C@H](N)[C@@H](O)[C@@H]1O | 6.25 (≈ 6.89 µg/mL) | 6.25 (≈ 6.89 µg/mL) | 3.13 (≈ 3.45 µg/mL) | 25 (≈ 27.6 µg/mL) | 25 (≈ 27.6 µg/mL) | 50 (≈ 55.1 µg/mL) | 25 to 50 (≈ 27.6 to 55.1 µg/mL) | inactive | 3.13 (≈ 3.45 µg/mL) | 6.25 (≈ 6.89 µg/mL) | > 25 | 1.56 to 3.13 (≈ 1.72 to 3.45 µg/mL) | > 25 | 80 | 0% | 5 - 30% | 0 | 213 | 213 |  |  |
| NC[C@@H]1O[C@H](O[C@H]2[C@@H](O)[C@H](O[C@@H]3[C@@H](O)[C@H](N)C[C@H](N)[C@H]3O[C@H]3O[C@H](CN)[C@@H](O)[C@H](O)[C@H]3N)O[C@@H]2CNC(=O)CCCc2ccc3ccc4cccc5ccc2c3c45)[C@H](N)[C@@H](O)[C@@H]1O | 12.5 (≈ 11 µg/mL) | 12.5 (≈ 11 µg/mL) | 12.5 (≈ 11 µg/mL) | 12.5 (≈ 11 µg/mL) | 12.5 (≈ 11 µg/mL) | 25 (≈ 22.1 µg/mL) | 25 (≈ 22.1 µg/mL) | 25 µM (≈ 22.1 µg/mL) | 12.5 (≈ 11 µg/mL) | 12.5 (≈ 11 µg/mL) | > 25 | 12.5 (≈ 11 µg/mL) | > 25 | 80 | 22% | 0% | 0 |  |  |  |  |
| NC[C@@H]1O[C@H](O[C@H]2[C@@H](O)[C@H](O[C@@H]3[C@@H](O)[C@H](N)C[C@H](N)[C@H]3O[C@H]3O[C@H](CN)[C@@H](O)[C@H](O)[C@H]3N)O[C@@H]2CSCCNC(=O)CCCc2ccc3ccc4cccc5ccc2c3c45)[C@H](N)[C@@H](O)[C@@H]1O | 12.5 (≈ 11.8 µg/mL) | 6.25 to 12.5 (≈ 5.9 to 11.8 µg/mL) | 6.25 (≈ 5.9 µg/mL) | 12.5 (≈ 11.8 µg/mL) | 12.5 (≈ 11.8 µg/mL) | 25 (≈ 23.6 µg/mL) | 25 (≈ 23.6 µg/mL) | 50 µM (≈ 47.2 µg/mL) | 6.25 (≈ 5.9 µg/mL) | 6.25 (≈ 5.9 µg/mL) | > 25 | 6.25 (≈ 5.9 µg/mL) | > 25 | 82 | 34% | <=30% | 3 | 927 | 927 |  |  |
| NC[C@@H]1O[C@H](O[C@H]2[C@@H](O)[C@H](O[C@@H]3[C@@H](O)[C@H](N)C[C@H](N)[C@H]3O[C@H]3O[C@H](CN)[C@@H](O)[C@H](O)[C@H]3N)O[C@@H]2CSCCNC(=O)CCc2ccc3ccc4cccc5ccc2c3c45)[C@H](N)[C@@H](O)[C@@H]1O |  |  |  |  |  |  |  |  |  |  |  |  |  | 56 | inactive | inactive |  |  |  | 12.5 (≈ 11.6 µg/mL) | MIC (Staphylococcus aureus [19]): 25 µM (≈ 23.3 µg/mL); MIC (Staphylococcus aureus [20]): 6.3 µM (≈ 5.86 µg/mL); MIC (Staphylococcus aureus [21]): 12.5 µM (≈ 11.6 µg/mL); Activity [22]: 50 to 75%; Activity [23]: Non-Toxic |
| NC[C@@H]1O[C@H](O[C@H]2[C@@H](O)[C@H](O[C@@H]3[C@@H](O)[C@H](N)C[C@H](N)[C@H]3O[C@H]3O[C@H](CN)[C@@H](O)[C@H](O)[C@H]3N)O[C@@H]2CSCCNC(=O)Cc2ccc3ccc4cccc5ccc2c3c45)[C@H](N)[C@@H](O)[C@@H]1O |  | 6.25 to 12.5 (≈ 5.73 to 11.5 µg/mL) | 6.25 (≈ 5.73 µg/mL) |  | 12.5 (≈ 11.5 µg/mL) | 25 (≈ 22.9 µg/mL) | 25 (≈ 22.9 µg/mL) | inactive | 6.25 (≈ 5.73 µg/mL) | 6.25 (≈ 5.73 µg/mL) | > 25 | 6.25 (≈ 5.73 µg/mL) | > 25 | 81 | 39% |  |  | 269 | 269 | 12.5 (≈ 11.5 µg/mL) | MIC (Staphylococcus aureus [19]): 12.5 µM (≈ 11.5 µg/mL); MIC (Staphylococcus aureus [20]): 3.2 µM (≈ 2.93 µg/mL); Activity [22]: 50 to 75%; Activity [23]: Non-Toxic |
| NC[C@@H]1O[C@H](O[C@H]2[C@@H](O)[C@H](O[C@@H]3[C@@H](O)[C@H](N)C[C@H](N)[C@H]3O[C@H]3O[C@H](CN)[C@@H](O)[C@H](O)[C@H]3N)O[C@@H]2CNC(=O)Cc2ccc3ccc4cccc5ccc2c3c45)[C@H](N)[C@@H](O)[C@@H]1O |  |  |  |  |  |  |  |  |  |  |  |  |  | 15 | inactive | inactive | 0 | 1280 | 1200 to 1280 | > 25 | MIC (Staphylococcus aureus [19]): > 25 µM; MIC (Staphylococcus aureus [20]): > 25 µM; MIC (Staphylococcus aureus [21]): > 25 µM |
